Molecular target: T1, P2X purinoceptor 3 (Mus musculus) (UniProt Q3UR32)
T1 sequence (whole entry): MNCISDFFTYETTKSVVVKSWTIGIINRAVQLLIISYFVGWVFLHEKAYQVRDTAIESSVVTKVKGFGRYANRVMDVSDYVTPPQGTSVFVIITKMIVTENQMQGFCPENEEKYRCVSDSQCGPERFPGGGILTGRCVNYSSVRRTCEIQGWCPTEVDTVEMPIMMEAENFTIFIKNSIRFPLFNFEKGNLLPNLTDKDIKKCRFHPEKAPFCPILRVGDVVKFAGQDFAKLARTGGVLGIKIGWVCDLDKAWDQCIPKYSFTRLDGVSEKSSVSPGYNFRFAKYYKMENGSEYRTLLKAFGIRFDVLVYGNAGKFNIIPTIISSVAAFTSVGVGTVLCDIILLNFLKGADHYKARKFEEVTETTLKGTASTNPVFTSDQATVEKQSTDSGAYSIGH
Assay: Antagonist activity at P2X3R in mouse TG sensory neurons assessed as inhibition of P2X3R agonist alpha,beta-meATP-induced current at 1 uM at -65 mV holding potential by whole cell voltage clamp method relative to control
How it was run: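 Mouse trigeminal sensory neurons were recorded by whole-cell patch clamp. Test compound (0.001–10 μM) was applied before 10 μM α,β-meATP, and inhibition of the agonist-evoked P2X3 current was measured. IC50 was taken from concentration–inhibition curves. N = 5–6 cells.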

- inhibition: 25%
SMILES: Nc1ncnc2c1ncn2[C@@H]1O[C@H](COP(=O)(O)OP(=O)(O)OP(=O)(O)O)[C@H]2OCO[C@H]21

Source: ChEMBL document CHEMBL4433213, “Investigation on 2',3'-O-Substituted ATP Derivatives and Analogs as Novel P2X3 Receptor Antagonists” (ACS Med Chem Lett, 2019)
